Results on five molecules are retold here after ChEMBL document CHEMBL1133696, “Development of a lead inhibitor for the A16V+S108T mutant of dihydrofolate reductase from the cycloguanil-resistant strain (T9/94) of Plasmodium falciparum” (J Med Chem, 2000).

Assay [1] deals with T1, Bifunctional dihydrofolate reductase-thymidylate synthase (Plasmodium falciparum K1, UniProt P13922, A16V/S108T). Briefly: Inhibition constant (Ki mut) against A16V+S108T Mutant DHFRs of Plasmodium falciparum.
Assay [2] addresses Bifunctional dihydrofolate reductase-thymidylate synthase (Plasmodium falciparum K1) (UniProt P13922). Put plainly: Evaluated for activity of compound relative to Cycloguanil.
For assay [3], the system named is Plasmodium falciparum. Briefly: (§1) Growth inhibition (IC50) against Plasmodium falciparum wild-type TM4/8.2. It counts as functional, organism-based. In short, it runs like this: (§2)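 Parasites kept in human erythrocytes in RPMI 1640 with 25 mM HEPES pH 7.4, 0.2% NaHCO3, gentamicin and 10% human serum, at 37 °C under 3% CO2. Clones used were TM4/8.2 (wild-type DHFR) and T9/94 RC17 (A16V+S108T). Drug dilutions were made from DMSO stocks, final DMSO 0.1%, and added to a 1.5% cell suspension at 1-2% parasitemia. After 24 h, 0.25 µCi [3H]-hypoxanthine was added for a further 18-24 h, then scintillation counting. IC50 taken from a sigmoidal curve.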

Assay [4] relates to Plasmodium falciparum. Put plainly: Inhibition of Plasmodium falciparum T9/94 mutant. It counts as functional, organism-based. In short, it runs like this: as §2
Assay [5] has as its target Bifunctional dihydrofolate reductase-thymidylate synthase (Plasmodium falciparum K1) (UniProt P13922). Put plainly: Evaluated for activity of relative to Cycloguanil.
Assay [6] has the same target. Put plainly: Selectivity ratio of growth inhibition against Plasmodium falciparum TM4/8.2(wild-type) and T9/94(mutant). It counts as functional.
Assay [7] shares this target. Put plainly: Ratio of inhibitory constant of mutant by wild-type DHFRs of Plasmodium falciparum.
For assay [8], the system named is Plasmodium falciparum. Described as §1. It counts as functional, organism-based. In short, it runs like this:
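TM4/8.2 clone (wild-type DHFR) grown in human erythrocytes, RPMI 1640 with 25 mM HEPES pH 7.4, 0.2% NaHCO3, gentamicin, 10% human serum, 37 °C, 3% CO2. Drug from DMSO (final 0.1%), 1.5% cell suspension at 1-2% parasitemia; [3H]-hypoxanthine added after 24 h, a further 18-24 h incubation. IC50 from sigmoidal incorporation-versus-concentration curve.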
The source holds these as a separate data set.

The subject of assay [9] is Plasmodium falciparum. Put plainly: Growth inhibition IC50 against Plasmodium falciparum mutant T9/94. It counts as functional, organism-based. In short, it runs like this: as §2
For assay [10], the target named is T1, Bifunctional dihydrofolate reductase-thymidylate synthase. Briefly: Evaluated for inhibition constant (Ki mut) against A16V+S108T Mutant dihydrofolate reductase of Plasmodium falciparum.
Assay [11] can be described thus: Selectivity ratio of growth inhibition values of wild-type (TM4/8.2) and mutant (T9/94) clones of Plasmodium falciparum. In short, it runs like this:
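Clones TM4/8.2 (wild-type DHFR) and T9/94 RC17 (A16V+S108T) grown in human erythrocytes in RPMI 1640 with 25 mM HEPES pH 7.4 and 10% human serum, 37 °C, 3% CO2. 1.5% cell suspension at 1-2% parasitemia with drug in 0.1% DMSO final for 24 h, then [3H]-hypoxanthine 18-24 h. IC50 taken from sigmoidal curves; ratio is T9/94 IC50 over TM4 IC50.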

Chain of Bifunctional dihydrofolate reductase-thymidylate synthase (Plasmodium falciparum K1) (P13922 whole entry, looked up): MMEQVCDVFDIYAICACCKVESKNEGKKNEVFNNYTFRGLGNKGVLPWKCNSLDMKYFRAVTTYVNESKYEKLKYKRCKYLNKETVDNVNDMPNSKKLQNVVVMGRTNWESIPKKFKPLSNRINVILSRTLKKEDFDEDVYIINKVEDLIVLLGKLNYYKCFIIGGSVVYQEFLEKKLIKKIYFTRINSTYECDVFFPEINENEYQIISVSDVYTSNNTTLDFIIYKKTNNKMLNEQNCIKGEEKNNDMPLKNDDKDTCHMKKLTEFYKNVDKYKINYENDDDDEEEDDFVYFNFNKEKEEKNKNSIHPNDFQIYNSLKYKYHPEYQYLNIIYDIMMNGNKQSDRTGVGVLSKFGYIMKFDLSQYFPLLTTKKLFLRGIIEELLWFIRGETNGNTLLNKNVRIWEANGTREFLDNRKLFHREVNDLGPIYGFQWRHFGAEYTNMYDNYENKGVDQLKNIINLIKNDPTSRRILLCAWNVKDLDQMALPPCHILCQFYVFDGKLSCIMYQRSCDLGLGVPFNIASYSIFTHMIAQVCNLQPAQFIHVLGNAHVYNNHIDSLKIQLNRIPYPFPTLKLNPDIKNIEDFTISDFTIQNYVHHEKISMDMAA
T1 sequence (P13922 whole entry, looked up, stated change not applied): as the sequence (P13922 whole entry, looked up) above

Broadly, the Ki is the equilibrium dissociation constant of an inhibitor or competing ligand from its target. Lower therefore signals higher affinity. One may read the IC50 as the point on the concentration scale where inhibition reaches its midpoint. A low value points to higher potency. In [1], `CC1(C)N=C(N)N=C(N)N1c1ccc(Cl)cc1` [CYCLOGUANIL] registered a Ki of 1310 nM. Moreover, the Relative activity in [2] and in [5] was 1 each time. The IC50 in the assay on Plasmodium falciparum [3] came out at 40 nM; with Plasmodium falciparum [4] it was 2430 nM. Besides, in assay [6], the IC50 ratio was found to be 60.8. For the same molecule, the Ratio in assay [7] amounted to 876.

The molecule `CC1(C)N=C(N)N=C(N)N1c1ccc(Cl)c(Cl)c1` [CHLORCYCLOGUANIL] had a Ki in assay [1] of 131 nM. The values for the Relative activity in assay [2] and in assay [5] were 0.1 and 0.73, respectively. Also, the IC50 in the assay on Plasmodium falciparum [8] is 4 nM; with Plasmodium falciparum [9] it was 307 nM. Moreover, the IC50 ratio in [6] was 76.8. Moreover, the Ratio in [7] came to 119.

For the molecule `NC1=NC(c2ccccc2)N(c2ccc(Br)cc2)C(N)=N1` (stereo not given), the inhibitory constant (Ki) in [10] amounted to 90 nM. For the same molecule, the Relative activity turned out to be 0.07 in [2] and 1.9 in [5]. Besides, the IC50 with Plasmodium falciparum [8] came to 47 nM; in the assay with Plasmodium falciparum [4], 180 nM. The IC50 ratio in assay [6] stood at 3.86. The Ratio in assay [7] is 31.

`CCCCC1N=C(N)N=C(N)N1c1ccc(Cl)cc1` (stereo not given): the affinity in assay [10], expressed as Ki, was 167 nM. For the same molecule, the results for the Relative activity in assay [2] and in [5] were 0.1 and 2.5, respectively. Also, the IC50 in the assay with Plasmodium falciparum [8] worked out at 111 nM; in the assay on Plasmodium falciparum [4], 250 nM. Further, the IC50 ratio in assay [11] is 2.25. Also, the Ratio in assay [7] was found to be 45.

Molecule `CCCC1N=C(N)N=C(N)N1c1ccc(Cl)cc1` (stereo not given) yielded a Ki in assay [10] of 107 nM. Besides, the figures for the Relative activity in assay [2] and in [5] were 0.08 and 3.1, respectively. Moreover, the IC50 with Plasmodium falciparum [8] stood at 65 nM; with Plasmodium falciparum [4] it was 365 nM. In assay [6], the IC50 ratio was determined as 5.62. For the same molecule, the Ratio in assay [7] was 23.
